Reference: ChEMBL document CHEMBL5385869, “Novel 4-aminoquinolines: Synthesis, inhibition of the Mycobacterium tuberculosis enoyl-acyl carrier protein reductase, antitubercular activity, SAR, and preclinical evaluation” (Eur J Med Chem, 2023)
≈ marks a conversion by molar mass, not a printed value. Where “and” joins values, the source holds several entries; their conditions need not be identical. Identical values can stand only once. Calls of active or inactive are those of the source. No cut-off for these calls is given here.

Legend:
[1] = system: Mycobacterium tuberculosis; test: Antibacterial activity against Mycobacterium tuberculosis H37Rv ATCC 27294 infected in CF-1 mouse assessed as reversal of bacterial growth in spleen at 150 uM/kg, po administered daily for 14 days starting from 7 days post infection; assay type: functional, organism-based; details: time 14.0 day
In short: (§1)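 Lung and spleen homogenates plated for CFU counts and compared with vehicle and early-control groups.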

[2] = system: Mycobacterium tuberculosis; test: Antibacterial activity against pan-sensitive Mycobacterium tuberculosis H37Rv ATCC 27294 measured after 7 days by resazurin dye based assay; assay type: functional; details: H37Rv ATCC 27294, 168 h, time 7 day
In short: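 Resazurin reduction microplate assay (REMA) in Middlebrook 7H9 broth with 10% ADC and 5% DMSO. Compounds come from 2 mg/mL DMSO stocks and are 2-fold serially diluted, top concentration 0.08–40 μg/mL depending on solubility. MIC is the lowest concentration preventing the blue-to-pink colour change. Three independent experiments; the reported value is the modal or the highest value.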

[3] = target: T1, Enoyl-[acyl-carrier-protein] reductase [NADH] (Mycobacterium tuberculosis, UniProt P9WGR1); test: Binding affinity to wild type Mycobacterium tuberculosis InhA assessed as inhibition constant for formation of enzyme-inhibitor complex in presence of NADH and DD-CoA by spectrophotometry based analysis
T1 sequence (P9WGR1 whole entry): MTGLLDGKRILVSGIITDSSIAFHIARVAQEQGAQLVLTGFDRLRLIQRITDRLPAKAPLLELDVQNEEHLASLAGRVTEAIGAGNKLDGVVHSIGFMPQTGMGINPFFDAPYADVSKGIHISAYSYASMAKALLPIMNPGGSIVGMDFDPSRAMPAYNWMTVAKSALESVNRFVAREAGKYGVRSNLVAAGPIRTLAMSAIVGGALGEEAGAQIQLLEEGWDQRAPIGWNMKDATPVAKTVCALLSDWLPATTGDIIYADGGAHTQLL

[4] = target: T1, Enoyl-[acyl-carrier-protein] reductase [NADH]; test: Binding affinity to Mycobacterium tuberculosis H37Rv InhA assessed as dissociation constant in presence of NADH, octenoyl-CoA and KatG
[5] = target: T1, Enoyl-[acyl-carrier-protein] reductase [NADH]; test: Binding affinity to wild type Mycobacterium tuberculosis InhA assessed as inhibition constant in presence of NADH, DD-CoA by spectrophotometry based analysis
[6] = system: Mycobacterium tuberculosis; test: Bactericidal activity in Mycobacterium tuberculosis H37Rv ATCC 27294 infected in CF-1 mouse assessed as reduction in bacterial growth in lungs at 150 uM/kg, po administered daily for 14 days starting from 7 days post infection; assay type: functional, organism-based; details: time 14.0 day; in short: as §1
[7] = target: T2, Enoyl-[acyl-carrier-protein] reductase [NADH] (Mycobacterium tuberculosis) (UniProt P9WGR1); test: Binding affinity to recombinant Mycobacterium tuberculosis InhA assessed as change in enthalpy at 2 mM in presence of NADH by Spectrofluorophotometry
T2 sequence (whole entry): T1 sequence (P9WGR1 whole entry)

[8] = target: T2, Enoyl-[acyl-carrier-protein] reductase [NADH] (Mycobacterium tuberculosis); test: Binding affinity to recombinant Mycobacterium tuberculosis InhA assessed as gibbs free energy change at 2 mM in presence of NADH by Spectrofluorophotometry
[9] = target: T2, Enoyl-[acyl-carrier-protein] reductase [NADH] (Mycobacterium tuberculosis); test: Binding affinity to recombinant Mycobacterium tuberculosis InhA assessed as change in entropy at 2 mM in presence of NADH by Spectrofluorophotometry
[10] = system: Mycobacterium tuberculosis; test: Antibacterial activity against MDR Mycobacterium tuberculosis clinical isolate PE-003 measured after 7 days by resazurin dye based assay; assay type: functional; details: PE-003, 168 h, time 7 day

Row | SMILES | Activity [1] | MIC [2] [µM] | Ki [3] [nM] | Kd [4] [nM] | Ki [5] [nM] | Activity [6] | deltaH [7] [kcal/mol] | deltaG [8] [kcal/mol] | deltaS [9] [cal/mol/K] | MIC [10]
1 | NNC(=O)c1ccncc1 [ISONIAZID] | Active | 2.3 (≈ 0.315 µg/mL) | 16 | < 0.4 | 0.75 | Active |  |  |  | 
2 | CCOC(=O)c1ccc2nc(C)cc(Nc3ccc(N4CCCCC4)cc3)c2c1 |  | 12.8 (≈ 4.99 µg/mL) |  |  |  |  | -23.3 | -7.1 | -54.5 | 2.5 µg/mL and 6.4 µM
